This note sets out measurements from ChEMBL document CHEMBL3414541, “Discovery of new thienopyrimidinone derivatives displaying antimalarial properties toward both erythrocytic and hepatic stages of Plasmodium” (Eur J Med Chem, 2015).

Each structure is given as a SMILES string. Activity calls are given as the source filed them. The calls are words filed in the database; no cut-off is given here.

The nature of data set [1]: Inhibition of Plasmodium falciparum DHFR after 48 hrs. The gist of the method:
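Recombinant S. cerevisiae whose own DHFR is replaced by the P. falciparum DHFR domain was used. 1×10^4 cells were grown in YEPD with compound from DMSO (final <0.5%) at 30 °C for 48 h, in duplicate. Growth was read as A660. IC50 (50% growth inhibition) came from non-linear regression.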

Data set [2] deals with Salmonella typhimurium. Put plainly: Mutagenicity in Salmonella typhimurium TA97A at 2.5 mM after 1 hr by Ames test in presence of S9 fraction. Format: toxicity, organism-based. Conditions: salmonella enterica subsp. enterica serovar typhimurium, s9, 1 h, 2500 µM. The gist of the method: (§1)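 Tester strains were grown overnight in nutrient broth. Top agar was added and the mix plated on Vogel-Bonner agar. Revertants were counted after 48 h at 37 °C in the dark. A twofold rise over spontaneous revertants counts as mutagenic.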
(The Ames test detects mutagens through reverse mutation in bacteria.)

Data set [3] relates to Plasmodium falciparum. Put plainly: Antiplasmodial activity against chloroquine-sensitive Plasmodium falciparum 3D7 infected in human erythrocytes assessed as parasite growth inhibition after 72 hrs by SYBR Green I dye-based fluorescence assay. Format: functional, organism-based. The gist of the method: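 Parasites grown in A+ human erythrocytes (2.5% haematocrit) in RPMI 1640 with 25 mM HEPES, 25 mM NaHCO3 and 10% A+ serum, at 37 °C under 6% CO2/14% O2/80% N2. Rings were sorbitol-synchronized. Compounds in DMSO (<0.5% final) were incubated 72 h at 2% haematocrit and 1% parasitaemia. SYBR Green lysis read at ex 497/em 520 nm; duplicates; IC50 from three independent experiments.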

A further data set deals with HepG2. Put plainly: (§2) Cytotoxicity against human HepG2 cells assessed as cell viability after 72 hrs by MTT assay. Format: cell-based. Conditions: hepg2, 72 h, 72 h, read-out: CC50. The gist of the method:
(§3)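 Cells were kept in RPMI with 10% FBS. 5×10^3 cells/well were settled 24 h, then exposed to compound from DMSO (final <0.5%): CHO for 24 h, HepG2 for 72 h, in duplicate. Wells were checked for precipitate. MTT was added for 2 h at 37 °C, formazan dissolved in DMSO, and A570 read (630 nm reference). Viability is % of untreated cells; CC50 from non-linear regression, mean of three experiments.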
On the technique in general: Tetrazolium dyes change colour on reduction, which living cells bring about.

The nature of data set [4]: Selectivity index, ratio of CC50 for human HepG2 cells to IC50 for multi-drug resistant Plasmodium falciparum K1 infected in human erythrocytes.
Data set [5] has as its system Salmonella typhimurium. Put plainly: Mutagenicity in Salmonella typhimurium TA100 at 2.5 mM after 1 hr by Ames test in absence of S9 fraction. Format: toxicity, organism-based. Conditions: salmonella enterica subsp. enterica serovar typhimurium, 2500 µM. In a few lines: (§4)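 Tester strains were grown overnight in nutrient broth. 0.1 mL culture was incubated 1 h at 37 °C with shaking with compound (2.5–25 mM DMSO solutions), with or without 4% S9 mix. Top agar was added and the mix plated on Vogel-Bonner agar. Revertants were counted after 48 h at 37 °C in the dark. A twofold rise over spontaneous revertants counts as mutagenic.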

Data set [6] in a line: Genotoxicity in DNA (unknown origin) incubated for 24 hrs in dark condition by methyl green displacement assay. In a few lines:
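DNA-methyl green (4 mg in 20 mL 0.05 M Tris-HCl pH 7.5 with 7.5 mmol/L MgSO4) was shaken 24 h at 37 °C. It was then added to compound from DMSO (final <0.5%). A630 was read, and read again after 24 h at room temperature in the dark. DC50 is the concentration displacing 50% of methyl green.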

Data set [7] has as its system Salmonella typhimurium. Description: Mutagenicity in Salmonella typhimurium TA97A at 2.5 mM after 1 hr by Ames test in absence of S9 fraction. Format: toxicity, organism-based. The following applies: salmonella enterica subsp. enterica serovar typhimurium, 2500 µM. In a few lines: as §4
Another data set has as its system Toxoplasma gondii. Put plainly: Antitoxoplasmic activity against tachyzoite stage of Toxoplasma gondii PRU transfected with beta galactosidase infected in HFF assessed as parasite growth inhibition after 96 hrs by colorimetric microtiter assay. Format: functional. In a few lines: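 Confluent HFF monolayers (1×10^4 seeded) were infected with 2×10^3 PRU-β-Gal tachyzoites for 3 h. Compounds from DMSO (final <0.5%) were then added in triplicate for 96 h at 37 °C. CPRG was added at 500 µM final for 24 h more, then A570 read (630 nm reference). IC50 came from non-linear regression, mean of three experiments.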

The nature of data set [8]: Inhibition of hemozoin polymerization after 24 hrs by spectroscopic analysis. Format: functional. The gist of the method: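 Hemozoin (4 mM solution in 0.1 M NaOH) was mixed with compound at drug:heme ratios of 1:1 to 8:1, in triplicate. Acetic acid was added to pH 3, and samples were incubated 24 h at 37 °C. Soluble, DMSO-soluble and pellet fractions were separated by centrifugation. Each fraction was quantified at A405 against a hemozoin standard curve. IC50 is 50% decrease in polymerization.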

The subject of data set [9] is Salmonella typhimurium. Description: Mutagenicity in Salmonella typhimurium TA100 at 2.5 mM after 1 hr by Ames test in presence of S9 fraction. Format: toxicity, organism-based. The following applies: salmonella enterica subsp. enterica serovar typhimurium, s9, 1 h, 2500 µM. The gist of the method:
as §1

The subject of another data set is Leishmania donovani. Description: Antileishmanial activity against promastigote stage of Leishmania donovani assessed as parasite growth inhibition after 72 hrs by MTT assay. Format: functional, organism-based. The gist of the method: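 L. donovani promastigotes were grown at 27 °C in Schneider's medium with 10% FBS. 1×10^6 log-phase cells/well were exposed to compound from DMSO (final <0.5% v/v) for 72 h at 27 °C, in duplicate. MTT was then added for 6 h, formazan dissolved in DMSO, and A570 read (630 nm reference). IC50 came from non-linear regression, mean of three independent experiments.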

The subject of data set [10] is Plasmodium falciparum. Description: Antiplasmodial activity against multi-drug resistant Plasmodium falciparum K1 infected in human erythrocytes assessed as parasite growth inhibition after 72 hrs by SYBR Green I dye-based fluorescence assay. Format: functional, organism-based. The following applies: read-out: IC50.
In data set [11] the test system is Plasmodium falciparum. Description: Antiplasmodial activity against multi-drug resistant Plasmodium falciparum K1 infected in human erythrocytes assessed as parasite growth inhibition after 72 hrs by SYBR Green I dye-based fluorescence assay in presence of ascorbic acid. Format: functional, organism-based. The following applies: K1, 72 h. In a few lines:
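Same SYBR Green I 72 h growth assay on the K1 strain (2% haematocrit, 1% parasitaemia, 37 °C, 6% CO2/14% O2/80% N2, DMSO <0.5%), with 800 µM ascorbic acid in the medium as radical trap. Duplicates; artesunate as positive control; IC50 derived.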

Data set [12] can be described thus: Selectivity index, ratio of CC50 for human HepG2 cells to IC50 for chloroquine-sensitive Plasmodium falciparum 3D7 infected in human erythrocytes. Format: functional. In a few lines: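 SI = HepG2 CC50 (72 h MTT) / P. falciparum IC50. […] Cultures were exposed 72 h at 37 °C to compound (DMSO final <0.5%), in duplicate. Growth was read by SYBR Green I lysis fluorescence (ex 497, em 520 nm), from three independent experiments.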

Data set [13] in a line: Cytotoxicity against CHO cells assessed as cell viability after 24 hrs by MTT assay. Format: cell-based, Cricetulus griseus. The following applies: chinese hamster. In a few lines: as §3
Data set [14] relates to Plasmodium falciparum. Put plainly: Antiplasmodial activity against multi-drug resistant Plasmodium falciparum K1 infected in human erythrocytes assessed as depolarization of mitochondrial membrane at IC50 after 20 mins by flow cytometric analysis. Format: functional, organism-based. (In general: In flow cytometry, cells or beads pass a laser one at a time.)
The next data set has as its system Plasmodium yoelii. Put plainly: Antiplasmodial activity against liver stage of Plasmodium yoelii 17X NL sporozoites infected in human HepG2 cells expressing CD81 after 48 hrs by DAPI staining-based immunofluorescence analysis. Format: functional, organism-based. The following applies: HepG2, 48 h. In a few lines: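 HepG2/CD81 cells were grown in D-MEM with 10% FBS. 25×10^3 cells/well went on collagen-coated wells; after 24 h they received compound and 5000 P. yoelii sporozoites together, then were spun 900 × g for 10 min at 4 °C. Treatment was renewed at 3 h and 24 h. At 48 h cells were methanol-fixed, stained with anti-HSP70 immunofluorescence, and parasites counted by microscopy. IC50 is 50% fewer parasites than in 0.5% DMSO controls.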

The nature of data set [15]: as §2. Format: cell-based. The following applies: HepG2 cells. The gist of the method: as §3
The nature of data set [16]: Cytotoxicity against human HepG2 cells expressing CD81 assessed as cell viability after 72 hrs by MTT assay. Format: cell-based.
A short description of data set [17]: Selectivity index, ratio of CC50 for human HepG2 cells expressing CD81 to IC50 for liver stage of Plasmodium yoelii 17X NL sporozoites infected in human HepG2 cells expressing CD81. Format: functional.

Broadly, the IC50 is the concentration at which inhibition is half-maximal. For orientation: CC50 means the concentration giving 50% cytotoxicity. For `Cc1ccc(-c2cc3nc(NC(C)C)[nH]c(=O)c3s2)cc1` [listing 1 of 2 here], the IC50 in [1] is above 250 µM; with Plasmodium falciparum [3], 0.247 µM; in the data set on Toxoplasma gondii, above 10 µM; in data set [8] it was above 25000 µM; with Leishmania donovani, above 10 µM; in the data set on Plasmodium falciparum [10], 0.8 µM. Also, the 50% inhibitory concentration (IC50) in the data set with Plasmodium falciparum [11] turned out to be 0.9 µM. For the same compound, the Activity entry in the data set on Salmonella typhimurium [2], in the data set on Salmonella typhimurium [5], in the data set on Salmonella typhimurium [7] and in the data set with Salmonella typhimurium [9] was “Non-toxic” in each case. Moreover, the half-maximal cytotoxic concentration (CC50) with HepG2 turned out to be 49.4 µM. Moreover, the “Ratio CC50/IC50” value in data set [4] was 62; in [12], 202. For the same compound, the DC50 in data set [6] is above 25000 µM.
As to `Cc1ccc(-c2cc3nc(NC(C)(C)C)[nH]c(=O)c3s2)cc1`, the IC50 in data set [1] was above 500 µM; in the data set on Plasmodium falciparum [3] it was 0.14 µM; with Toxoplasma gondii it was above 10 µM; in [8] it was 21600 µM; in the data set on Leishmania donovani, above 10 µM; with Plasmodium falciparum [10] it was 0.2 µM. For the same compound, the IC50 in the data set on Plasmodium falciparum [11] is 0.2 µM. Moreover, the Activity entry in the data set on Salmonella typhimurium [2], in the data set with Salmonella typhimurium [5], in the data set with Salmonella typhimurium [7] and in the data set with Salmonella typhimurium [9] was “Non-toxic” in each case. In addition, in the data set with HepG2, the CC50 amounted to 25.6 µM. The “Ratio CC50/IC50” value in data set [4] amounted to 128; in data set [12] it was 183. The DC50 in data set [6] was above 25000 µM. Besides, the CC50 at 24 h in data set [13] was 27.5 µM.
For `Cc1ccc(-c2cc3nc(NC(C)C)[nH]c(=O)c3s2)cc1` [listing 2 of 2 here], the result with Plasmodium falciparum [14] was inactive.
`CC(C)(C)Nc1nc2cc(-c3ccc(Cl)cc3)sc2c(=O)[nH]1.O=C(O)/C=C/C(=O)O`: the figures for the IC50 with Plasmodium yoelii, with Plasmodium falciparum [3] and in the data set on Plasmodium falciparum [10] were 0.06 µM, 0.168 µM and 0.8 µM, respectively. The CC50 at 72 h was 15.6 µM in data set [15] and above 120 µM in [16]. Moreover, the “Ratio CC50/IC50” value in data set [4] was 78; in data set [17], above 2000; in data set [12], 93.
As for `Cc1ccc(-c2cc3nc(NC(C)C)[nH]c(=O)c3s2)cc1.O=C(O)/C=C/C(=O)O`, the half-maximal inhibitory concentration (IC50) was 0.12 µM in the data set with Plasmodium yoelii; 0.182 µM with Plasmodium falciparum [3] (Plasmodium falciparum, 3D7, 72 h); 0.8 µM in the data set with Plasmodium falciparum [10]. Besides, the CC50 at 72 h is 26.9 µM in data set [15] and above 111 µM in data set [16]. The “Ratio CC50/IC50” value in [4] is listed as 135; in data set [17], above 925; in [12], 148.
